{"source": "ChEMBL document CHEMBL2163251", "about": "“Synthesis and pharmacological evaluation of indolinone derivatives as novel ghrelin receptor antagonists” (Bioorg Med Chem, 2012)", "key": {"[1]": {"assay": "Binding affinity at adenosine receptor at 10 uM"}, "Rattus norvegicus [2]": {"test_system": "Rattus norvegicus", "assay": "Inhibition of gastric emptying in CD rat at 10 mg/kg, ip", "format": "functional", "details": "Stomach, route intraperitoneal", "how_it_was_run": "(§1)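 24 h fasted male CD rats dosed ip (vehicle 2 ml/kg), no ghrelin. BaSO4 meal (75% w/v in 0.5% CMC, 1 ml/100 g) given by gavage. Rats killed at 0 or 60 min and stomach content weighed. Result expressed relative to the mean content of drug-free controls killed at t=0.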"}, "Mus musculus [3]": {"test_system": "Mus musculus", "assay": "Inhibition of ghrelin-induced food intake in fasted C57/BL6N mouse at 10 mg/kg, ip up to 6 hrs", "format": "functional, organism-based", "parameters": "dose 10 mg/kg", "how_it_was_run": "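Male C57BL/6 mice fasted overnight and dosed ip 10 mg/kg (vehicle 10 ml/kg) 1 h before refeeding. Cumulative food intake recorded after food return.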"}, "Rattus norvegicus [4]": {"test_system": "Rattus norvegicus", "assay": "Inhibition of ghrelin induced food intake in CD rat at 10 mg/kg, ip administered 30 mins prior to icv ghrelin challenge measured after 1 hr", "format": "functional", "details": "route intraperitoneal", "how_it_was_run": "(§2)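 Adult male CD rats (200–300 g) fitted with lateral-ventricle cannulae. Dosed 10 mg/kg ip 30 min before icv rat ghrelin (10 µg/rat in 15 µl) or saline. Cumulative food intake measured hourly for 4 h, n=6–7 per group.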"}, "P-glycoprotein": {"test_system": "P-glycoprotein", "assay": "P-glycoprotein-mediated efflux ratio of the compound", "format": "ADME", "details": "not told"}, "Rattus norvegicus [5]": {"test_system": "Rattus norvegicus", "assay": "Inhibition of ghrelin-induced gastric emptying in ip dosed CD rat", "format": "functional, organism-based", "details": "Stomach", "how_it_was_run": "(§3)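 24 h fasted male CD rats dosed ip (vehicle 2 ml/kg), then given rat ghrelin 20 µg/kg iv. BaSO4 meal (75% w/v in 0.5% CMC, 1 ml/100 g) given by gavage. Stomach content weighed at 0 or 60 min and compared with drug-free controls killed at t=0.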"}, "[6]": {"molecular_target": "T1, Growth hormone secretagogue receptor type 1 (Homo sapiens, UniProt Q92847)", "T1 sequence (Q92847 whole entry)": "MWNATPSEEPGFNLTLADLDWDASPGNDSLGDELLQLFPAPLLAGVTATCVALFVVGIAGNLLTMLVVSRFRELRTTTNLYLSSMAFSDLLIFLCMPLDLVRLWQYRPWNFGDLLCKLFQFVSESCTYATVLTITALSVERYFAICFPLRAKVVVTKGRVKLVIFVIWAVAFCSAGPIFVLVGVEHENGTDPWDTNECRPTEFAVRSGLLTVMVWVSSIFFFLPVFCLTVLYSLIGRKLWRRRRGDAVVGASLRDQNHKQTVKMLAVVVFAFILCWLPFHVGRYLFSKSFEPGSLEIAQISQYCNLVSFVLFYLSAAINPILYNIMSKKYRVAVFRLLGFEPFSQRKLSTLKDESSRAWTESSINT", "assay": "Displacement of [125I]-ghrelin from human GHSR1 expressed in CHO-CREluc cells after 1 hr by scintillation counting", "format": "cell-based", "how_it_was_run": "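Crude membranes from CHO-CREluc-hGHSR1a cells were homogenized in TM buffer (10 mM Tris-HCl pH 7.4, 10 mM MgCl2) and spun at 40,000g. Incubated 1 h in TM buffer with 0.25% BSA and 10% dialysed FBS, 0.25 nM [125I] human ghrelin and increasing compound concentrations. Harvested on PEI-pretreated GF/B filters and washed with cold buffer. Bound radioactivity counted by scintillation.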"}, "Rattus norvegicus [7]": {"test_system": "Rattus norvegicus", "assay": "Inhibition of ghrelin-induced gastric emptying in CD rat at 10 mg/kg, ip", "format": "functional", "details": "Stomach, route intraperitoneal", "how_it_was_run": "as §3"}, "[8]": {"assay": "Binding affinity at vasopressin receptor at 10 uM"}, "Mus musculus [9]": {"test_system": "Mus musculus", "assay": "Effect of glucose tolerance in fasted C57/BL6N mouse assessed as inhibition of glucose excursion at 30 mg/kg, po administered 30 mins before glucose challenge measured after 20 to 120 mins by IPGTT", "format": "functional", "how_it_was_run": "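Male C57/Bl6N mice fasted 16–18 h, then given 30 mg/kg or vehicle by oral gavage. Fasting glucose read from tail blood 30 min after dosing. Glucose 2 g/kg ip given 30 min later, with glucose measured at 20–120 min. […] calculated by trapezoidal method and expressed as % of vehicle AUC.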"}, "[10]": {"assay": "Binding affinity at muscarinic receptor at 10 uM"}, "[11]": {"assay": "Drug metabolism in mouse liver microsomes at 5 uM after 24 hrs", "format": "ADME, Microsome", "details": "read-out: Drug metabolism", "how_it_was_run": "(§4)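 Compound at 5 µM incubated 24 h with isolated hepatic microsomal fractions from mouse, rat or human.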"}, "[12]": {"assay": "Drug metabolism in rat liver microsomes at 5 uM after 24 hrs", "format": "ADME, Microsome", "details": "read-out: Drug metabolism", "how_it_was_run": "as §4"}, "Rattus norvegicus [13]": {"test_system": "Rattus norvegicus", "assay": "Inhibition of ghrelin induced food intake in CD rat at 10 mg/kg, ip administered 30 mins prior to icv ghrelin challenge measured after 4 hrs", "format": "functional", "details": "route intraperitoneal", "how_it_was_run": "as §2"}, "[14]": {"assay": "Permeability across human Caco2/TC7 cells compound transport", "format": "ADME, cell-based", "details": "Caco-2, read-out: permeability"}, "Hepatocyte": {"test_system": "Hepatocyte", "assay": "Intrinsic clearance in human hepatocytes assessed per million cells at 5 uM", "format": "ADME, cell-based"}, "[15]": {"assay": "Binding affinity at dopamine receptor at 10 uM"}, "Rattus norvegicus [16]": {"test_system": "Rattus norvegicus", "assay": "Inhibition of ghrelin-induced gastric emptying in CD rat at 3 mg/kg, ip", "format": "functional", "details": "Stomach, route intraperitoneal", "how_it_was_run": "as §3"}, "[17]": {"assay": "Binding affinity at opioids receptor at 10 uM"}, "Rattus norvegicus [18]": {"test_system": "Rattus norvegicus", "assay": "Inhibition of ghrelin induced food intake in CD rat at 10 mg/kg, ip administered 30 mins prior to icv ghrelin challenge measured after 2 hrs", "format": "functional", "details": "route intraperitoneal", "how_it_was_run": "as §2"}, "[19]": {"assay": "Binding affinity at cannbinoids receptor at 10 uM"}, "[20]": {"assay": "Drug metabolism in human liver microsomes at 5 uM after 24 hrs", "format": "ADME, Microsome", "details": "read-out: Drug metabolism", "how_it_was_run": "as §4"}, "Rattus norvegicus [21]": {"test_system": "Rattus norvegicus", "assay": "Inhibition of gastric emptying in CD rat at 3 mg/kg, ip", "format": "functional", "details": "Stomach, route intraperitoneal", "how_it_was_run": "as §1"}, "[22]": {"molecular_target": "T1, Growth hormone secretagogue receptor type 1", "assay": "Antagonist activity at human GHSR1 expressed in CHO-CREluc cells after 4 hrs by Luciferase reporter assay", "format": "functional, cell-based", "how_it_was_run": "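hGHSR1a stably cloned into CHO line carrying CRE-luciferase reporter (six CRE upstream of firefly luciferase). Cells plated in MEM with 10% dialysed FBS. Stimulation medium held 0.1 µM forskolin and 3 nM human ghrelin. Luciferase read by photon counting.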"}, "[23]": {"assay": "Binding affinity at serotonin receptor at 10 uM"}, "[24]": {"assay": "Binding affinity at histamine receptor at 10 uM"}, "[25]": {"assay": "Binding affinity at adrenergic receptor at 10 uM"}, "[26]": {"assay": "Binding affinity at receptor at 10 uM"}, "[27]": {"assay": "Permeability across human Caco2/TC7 cells assessed as compound recovery", "format": "ADME, cell-based", "details": "Caco-2, read-out: permeability"}, "Rattus norvegicus [28]": {"test_system": "Rattus norvegicus", "assay": "Inhibition of ghrelin induced food intake in CD rat at 10 mg/kg, ip administered 30 mins prior to icv ghrelin challenge measured after 3 hrs", "format": "functional", "details": "route intraperitoneal", "how_it_was_run": "as §2"}}, "note": "Activity calls are given as the source filed them. The calls are words filed in the database; no cut-off is given here.", "data": [{"smiles": "CCN1CCN(CC(=O)NC2(c3ccc(Cl)c(Cl)c3)C(=O)Nc3cc(Cl)cc(Cl)c32)CC1", "note": "(single isomer, unassigned; (+))", "values": [{"measurement": "Activity", "setting": "[1]", "value": "inactive"}, {"measurement": "inhibition in vivo at 10 mg/kg", "setting": "Rattus norvegicus [2]", "value": 55, "unit": "%"}, {"measurement": "inhibition", "setting": "Mus musculus [3]", "value": "Active"}, {"measurement": "inhibition in vivo at 10 mg/kg", "setting": "Rattus norvegicus [4]", "value": 58, "unit": "%"}, {"measurement": "efflux ratio", "setting": "P-glycoprotein", "value": 6.6}, {"measurement": "inhibition", "setting": "Rattus norvegicus [5]", "value": "Dose-dependent effect"}, {"measurement": "Ki", "setting": "[6]", "value": 8, "unit": "nM"}, {"measurement": "inhibition in vivo at 10 mg/kg", "setting": "Rattus norvegicus [7]", "value": 62, "unit": "%"}, {"measurement": "Activity", "setting": "[8]", "value": "inactive"}, {"measurement": "inhibition in vivo at 30 mg/kg", "setting": "Mus musculus [9]", "value": 32, "unit": "%"}, {"measurement": "Activity", "setting": "[10]", "value": "inactive"}, {"measurement": "metabolised at 24 h, 5 µM", "setting": "[11]", "value": 44, "unit": "%"}, {"measurement": "metabolised at 24 h, 5 µM", "setting": "[12]", "value": 45, "unit": "%"}, {"measurement": "inhibition in vivo at 10 mg/kg", "setting": "Rattus norvegicus [13]", "value": 53, "unit": "%"}, {"measurement": "Papp", "setting": "[14]", "value": 0.385, "unit": "×10⁻⁶ cm/s"}, {"measurement": "CLint", "setting": "Hepatocyte", "value": 0.097, "unit": "mL/h/10⁶ cells"}, {"measurement": "Activity", "setting": "[15]", "value": "inactive"}, {"measurement": "inhibition in vivo at 3 mg/kg", "setting": "Rattus norvegicus [16]", "value": 55, "unit": "%"}, {"measurement": "Activity", "setting": "[17]", "value": "inactive"}, {"measurement": "inhibition in vivo at 10 mg/kg", "setting": "Rattus norvegicus [18]", "value": 60, "unit": "%"}, {"measurement": "Activity", "setting": "[19]", "value": "inactive"}, {"measurement": "metabolised at 24 h, 5 µM", "setting": "[20]", "value": 41, "unit": "%"}, {"measurement": "inhibition in vivo at 3 mg/kg", "setting": "Rattus norvegicus [21]", "value": 68, "unit": "%"}, {"measurement": "IC50", "setting": "[22]", "value": 7, "unit": "nM"}, {"measurement": "Activity", "setting": "[23]", "value": "inactive"}, {"measurement": "Activity", "setting": "[24]", "value": "inactive"}, {"measurement": "Activity", "setting": "[25]", "value": "inactive"}, {"measurement": "Activity", "setting": "[26]", "value": "inactive"}, {"measurement": "recovery", "setting": "[27]", "value": 51.8, "unit": "%"}, {"measurement": "inhibition in vivo at 10 mg/kg", "setting": "Rattus norvegicus [28]", "value": 61, "unit": "%"}]}]}
